{
  "source": "ChEMBL document CHEMBL1144022",
  "about": "“Synthesis and anti-HIV activity of 4'-substituted 4'-thiothymidines: a new entry based on nucleophilic substitution of the 4'-acetoxy group” (J Med Chem, 2008)",
  "key": {"[1]": {"assay": "Cytotoxicity against human M8166 cells after 4 days by MTT assay", "type": "cell-based"}, "[2]": {"assay": "Cytotoxicity against human MT4 cells after 4 days by MTT assay", "type": "cell-based", "procedure,_shortened": "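Mock-infected MT-4 cells were run in parallel with the antiviral assay, with various concentrations of compound for 4 days at 37 °C. Viability was read by MTT. The value is the concentration that reduces viability by 50%.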"}, "[3]": {"tested_on": "Human immunodeficiency virus 1", "assay": "Antiviral activity against HIV1 3B in human MT4 cells assessed as virus-induced cytopathogenicity after 4 days by MTT assay", "type": "functional, organism-based", "settings": "Human immunodeficiency virus 1, 3B, MT4, 96 h", "procedure,_shortened": "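MT-4 cells (1 × 10⁵ cells/mL) were infected with HIV-1 IIIB at an MOI of 0.02 and cultured with various concentrations of compound for 4 days at 37 °C. Viable cells were counted by MTT. The value is the concentration giving 50% protection against the viral cytopathic effect.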"}, "[4]": {"tested_on": "Human immunodeficiency virus 2", "assay": "Antiviral activity against HIV2 in human M8166 cells assessed as virus-induced cytopathogenicity after 4 days by MTT assay", "type": "functional, organism-based", "settings": "Human immunodeficiency virus 2, M8166, 96 h", "procedure,_shortened": "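M8166 cells (1 × 10⁵) were infected with HIV-2 at an MOI of 0.1 and cultured with various concentrations of compound for 4 days at 37 °C. Viability was read by MTT. The value is the concentration giving 50% protection against the viral cytopathic effect.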"}, "[5]": {"tested_on": "Human immunodeficiency virus type 1 reverse transcriptase (Human immunodeficiency virus 1), Q72547 [M184V]", "assay": "Activity at reverse transcriptase M184V mutant in HIV1 assessed as suppression of replication"}},
  "note": "Active and inactive are the calls of the source. No cut-off for these calls is given here.",
  "data": [
    {"smiles": "CO[C@]1(CO)S[C@@H](n2cc(C)c(=O)[nH]c2=O)C[C@@H]1O", "values": [
      {"measurement": "CC50 at 96 h", "setting": "[1]", "value": "> 100", "unit": "µM"},
      {"measurement": "CC50 at 96 h", "setting": "[2]", "value": "> 100", "unit": "µM"},
      {"measurement": "EC50", "setting": "[3]", "value": "> 4", "unit": "µM"},
      {"measurement": "EC50", "setting": "[4]", "value": 1.2, "unit": "µM"}
    ]},
    {"smiles": "Cc1cn([C@H]2C[C@H](O)[C@](CO)(Sc3ccccc3)S2)c(=O)[nH]c1=O", "values": [
      {"measurement": "CC50 at 96 h", "setting": "[1]", "value": "> 100", "unit": "µM"},
      {"measurement": "CC50 at 96 h", "setting": "[2]", "value": "> 100", "unit": "µM"},
      {"measurement": "EC50", "setting": "[3]", "value": "> 100", "unit": "µM"},
      {"measurement": "EC50", "setting": "[4]", "value": "> 100", "unit": "µM"}
    ]},
    {"smiles": "C#C[C@]1(CO)S[C@@H](n2cc(C)c(=O)[nH]c2=O)C[C@@H]1O", "values": [
      {"measurement": "CC50 at 96 h", "setting": "[1]", "value": "> 10", "unit": "µM"},
      {"measurement": "CC50 at 96 h", "setting": "[2]", "value": "> 100", "unit": "µM"},
      {"measurement": "Activity", "setting": "[5]", "value": "Active"},
      {"measurement": "EC50", "setting": "[3]", "value": 0.31, "unit": "µM"},
      {"measurement": "EC50", "setting": "[4]", "value": 0.13, "unit": "µM"}
    ]},
    {"smiles": "Cc1cn([C@H]2C[C@H](O)[C@@](C#N)(CO)S2)c(=O)[nH]c1=O", "values": [
      {"measurement": "CC50 at 96 h", "setting": "[1]", "value": "> 10", "unit": "µM"},
      {"measurement": "CC50 at 96 h", "setting": "[2]", "value": "> 100", "unit": "µM"},
      {"measurement": "Activity", "setting": "[5]", "value": "Active"},
      {"measurement": "EC50", "setting": "[3]", "value": 0.037, "unit": "µM"},
      {"measurement": "EC50", "setting": "[4]", "value": 0.023, "unit": "µM"}
    ]},
    {"smiles": "Cc1cn([C@H]2C[C@H](O)[C@](CO)(N=[N+]=[N-])S2)c(=O)[nH]c1=O", "values": [
      {"measurement": "CC50 at 96 h", "setting": "[1]", "value": "> 10", "unit": "µM"},
      {"measurement": "CC50 at 96 h", "setting": "[2]", "value": 40, "unit": "µM"},
      {"measurement": "EC50", "setting": "[3]", "value": 0.02, "unit": "µM"},
      {"measurement": "EC50", "setting": "[4]", "value": 0.024, "unit": "µM"}
    ]},
    {"smiles": "C=CC[C@]1(CO)S[C@@H](n2cc(C)c(=O)[nH]c2=O)C[C@@H]1O", "values": [
      {"measurement": "CC50 at 96 h", "setting": "[1]", "value": "> 100", "unit": "µM"},
      {"measurement": "CC50 at 96 h", "setting": "[2]", "value": "> 100", "unit": "µM"},
      {"measurement": "EC50", "setting": "[3]", "value": "> 100", "unit": "µM"},
      {"measurement": "EC50", "setting": "[4]", "value": "> 100", "unit": "µM"}
    ]}
  ]
}
